# Assay outcomes from PubChem.
# Compounds with a hit are over-represented: about 3.2% of the library has one in this group of screens.
# SMARCA2 activ: activators of SMARCA2 function; 370,000 tested, 1% active; MG213 cells, MMTV-luciferase reporter, dexamethasone, overnight; activation, % at 9.1 µM; in the data active = activation above about 7.8%;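 note: 0% = vehicle wells and 100% = reference activator wells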
# NR2E3 ag-1: agonists of human nuclear receptor NR2E3; Q9Y5X4; GST-NR2E3/biotin-RetCOR TR-FRET, 1536-well; inhibition of corepressor binding, % at 4.78 µM; 320,000 tested, 0.12% active; AID 2300;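 active = percent inhibition above the cutoff of mean plus 3 SD of all tested compounds, set per screening campaign, cut at about 20% in these data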;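 note: 0% = DMSO wells and 100% = biotin wells as full block of FRET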
#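 Material: NR2E3–RetCOR corepressor complex | Quantity: 1.35 nM GST-tagged NR2E3 final | Schedule: 5 h at 4 °C | Replication: Singlicate compound wells | Reagent: RetCOR corepressor, biotinylated, 7 nM | Controls: Biotin wells as high control, 0.6% DMSO wells as low control | Signal: TR-FRET, Eu(K)-anti-GST donor, streptavidin-D2 acceptor, ex 340, em 617/671 nm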
# DAX1 inh-1: blocks DAX1 repression of SF-1 activated StAR promoter | 370,000 tested, 1.1% active | HEK293T StAR-luciferase reporter, SF-1/DAX-1 repression relief | inhibition, % at 6.8 µM;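 active = inhibition above the mean over all tested compounds plus 3 SD, cut at about 3.6% in these data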;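 note: 0% = DAX-1 cells with DMSO and 100% = cells lacking DAX-1 with DMSO; higher inhibition means more luminescence from relief of DAX-1 repression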
# DAX1 inh-2: NR0B1 (DAX1) inhibition; HEK293 Gal4-DAX1 luciferase reporter, luminescence; inhibition, % at 6.75 µM; 340,000 tested, 0.99% active; AID 504766;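 active = inhibition above the mean over all tested compounds plus 3 SD, cut at about 4.2% in these data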;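 note: 0% = DAX1-transfected cells with DMSO and 100% = empty-vector control cells with DMSO; inhibition shows as a rise in luminescence from relieved DAX1 repression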
# Target sequence (P51843 207-470 limits assumed): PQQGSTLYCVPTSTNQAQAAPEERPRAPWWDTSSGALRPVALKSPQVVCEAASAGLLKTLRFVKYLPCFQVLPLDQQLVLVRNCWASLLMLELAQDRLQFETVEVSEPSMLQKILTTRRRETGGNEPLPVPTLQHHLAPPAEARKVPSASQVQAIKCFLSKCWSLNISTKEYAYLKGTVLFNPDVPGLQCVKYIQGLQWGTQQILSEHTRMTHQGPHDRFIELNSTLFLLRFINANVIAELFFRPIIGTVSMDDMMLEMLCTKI
# NR2E3 ag-2: human photoreceptor-specific nuclear receptor agonism. CHO-S Gal4-NCOR/VP16-NR2E3 two-hybrid, luciferase. inhibition of corepressor binding, % at 3.98 µM. 360,000 tested, 0.35% active. AID 602229;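 active = inhibition above the mean of all tested compounds plus 3 SD, cut at about 70% in these data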;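 note: 0% = DMSO with NR2E3 transfected cells and 100% = cells lacking NR2E3 construct; higher means lower luciferase signal from less NR2E3 corepressor binding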
# GASC-1 inh: blocks human GASC-1 demethylase activity. Q9H3R0. GST-JMJD2C(1-420) H3K9me3 demethylation, DELFIA europium. inhibition, % at 2.35 µM. 330,000 tested, 0.069% active. AID 2099;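 active = more than half of a compound's replicate wells show inhibition beyond 50%, single wells judged on their own value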;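 note: signal counts dimethyl H3K9 product captured on neutravidin plate; 0% = median of DMSO wells and 100% = 0.3 times that DMSO median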
# Target sequence (Q9H3R0 1-420 limits assumed): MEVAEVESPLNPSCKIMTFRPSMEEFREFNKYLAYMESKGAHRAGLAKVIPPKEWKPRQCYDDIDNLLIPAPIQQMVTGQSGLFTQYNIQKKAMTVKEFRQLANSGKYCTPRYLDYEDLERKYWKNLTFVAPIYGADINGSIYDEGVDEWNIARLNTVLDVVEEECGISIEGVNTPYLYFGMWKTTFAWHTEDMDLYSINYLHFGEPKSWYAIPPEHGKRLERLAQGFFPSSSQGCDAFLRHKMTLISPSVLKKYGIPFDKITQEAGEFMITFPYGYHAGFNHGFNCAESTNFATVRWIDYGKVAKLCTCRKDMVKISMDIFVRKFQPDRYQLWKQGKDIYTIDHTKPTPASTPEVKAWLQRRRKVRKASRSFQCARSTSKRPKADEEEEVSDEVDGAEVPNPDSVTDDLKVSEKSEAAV
# DAX1 inh confirm: NR0B1 (human) inhibition, confirmation; 2,400 tested, 87% active; inhibition, % at 6.8 µM; AID 652134; shares compounds with DAX1 inh-1; HEK293T StAR-promoter luciferase reporter, SF-1/DAX-1 repression;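 active = inhibition above the average of every tested compound plus 3 SD, cut at about 3.8% in these data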;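 note: 0% = DAX-1 cells with DMSO and 100% = no DAX-1 control cells with DMSO; active compounds raise luminescence by relieving repression of the StAR reporter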
# SF1 AF2mut Luc: counter-screen for DAX1 inhibitors: nonselective inhibitors with SF-1 AF2 mutant; shares compounds with DAX1 inh-1; HEK293 StAR-luciferase, luminescence; inhibition, % at 6.8 µM; 2,400 tested, 78% active; AID 652136;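 active = inhibition above the mean of all tested compounds plus 3 SD, cut at about 3% in these data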;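 note: 0% = DAX-1 transfected cells with DMSO and 100% = cells without DAX-1 with DMSO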
# * = called active by the depositor; x = not tested or not shown.
SMILES,SMARCA2 activ,NR2E3 ag-1,DAX1 inh-1,DAX1 inh-2,NR2E3 ag-2,GASC-1 inh,DAX1 inh confirm,SF1 AF2mut Luc
O=C(CC1CCCC1)N1CC[C@H]2[C@H](CCCN2Cc2ccccc2)C1,2.0,x,0.6,x,x,x,x,x
COc1ccc(S(=O)(=O)N2CCN(CC(=O)Nc3c(C)n[nH]c3C)CC2)cc1OC,-2.8,x,-0.4,1.3,1.7,-18.5,x,x
CCc1ccc(CNCCNC(=O)c2ccco2)cc1,6.9,x,5.8*,-0.2,-25.5,x,4.9*,2.9*
CN(C(=O)CSc1nnc(-c2ccncc2)n1-c1ccccc1)C1CCS(=O)(=O)C1 (stereo not given),-3.7,1.7,0.5,3.0,16.1,10.4,x,x
CCOc1ccc2oc(C(=O)Nc3nccs3)c(C)c2c1,1.9,x,7.2*,2.3,-163.4,1.3,15.3*,7.5*
CC(=Nc1ccccc1)C1=C(O)C(Cc2ccccc2)NC1=O (stereo not given),3.8,x,8.2*,2.3,-8.2,x,30.8*,-4.8
c1ccc(Cn2cc(CCOCc3ccccn3)c3ccccc32)cc1,4.6,x,4.9*,x,x,x,2.4,1.6
Cn1c(C(=O)N2CCCC(Nc3ccc(F)cc3)C2)cc2ccccc21 (stereo not given),0.7,-2.8,0.0,-0.2,21.8,-4.0,x,x
COc1ccc(-c2cc(=O)c3c(O)c(OC)c(O)cc3o2)cc1,0.6,1.0,5.1*,-4.3,-90.3,143.8,15.9*,8.3*
COc1cccc(-c2cc(C(C)=O)c3n(c2=O)CCC3)c1OC,-1.1,x,0.8,x,x,x,x,x
O=C1C(=Cc2ccc(Cl)cc2)CCc2ccccc21,3.6,x,7.4*,x,-24.5,x,7.4*,3.3*
Cc1ccc(OCC(=O)Nc2ccc3c(c2)OC(F)(F)O3)c([N+](=O)[O-])n1,3.8,3.1,-0.3,-0.6,2.9,-15.0,x,x
CCCCNC(=O)C[C@H]1C[C@@]2(C(=O)OC)C(=C[C@H](C(C)(C)C)O[C@@H]2C)N(Cc2ccco2)C1=O,-3.0,x,-0.4,x,x,x,x,x
CC(C)CNS(=O)(=O)/C=C/c1ccccc1CNC(=O)OC(C)(C)C,-0.6,x,-1.8,x,x,x,x,x
COc1c(C(=O)Nc2nnc(C3CC3)s2)csc1Cl,4.5,1.1,7.0*,2.0,-88.6,0.0,6.2*,9.1*
O=C(N/N=C/c1cccc(O)c1)c1ccc2c(c1)OCCO2,5.5,5.9,19.4*,-1.4,-127.2,-6.9,17.2*,9.4*
Cc1ccc(-c2ccc(SCC(=O)Nc3cc(C)on3)nn2)cc1,-1.7,0.5,-0.3,0.1,8.6,-2.3,x,x
O=C1C(=Cc2ccccc2Cl)CCc2ccccc21,-0.4,x,6.5*,x,-40.3,x,6.7*,2.7
COc1ccc(-c2csc(N3C(=O)CNC3=S)n2)cc1,4.1,2.2,5.5*,-1.8,-133.3,7.2,14.3*,6.6*
CCn1c(Cc2cccs2)nnc1SCC(=O)Nc1ccc(OCc2ccccc2)cc1,-3.2,x,-2.4,x,x,x,x,x
O=c1[nH]c(=O)n(C2CC(O)C(CO)O2)cc1I (stereo not given),-5.2,x,13.3*,4.2,-3.9,x,22.8*,9.3*
COC(=O)C1(C(=O)OC)c2ccccc2CN(S(=O)(=O)c2ccc(C)cc2)C1CC(C)=O (stereo not given),3.9,x,-1.6,x,x,x,x,x
O=C(N/N=C1/CC2C=CCC12)c1cccs1 (stereo not given),6.5,x,8.3*,2.0,-169.9,-5.5,2.2,2.1
Cc1cc(/C=C(\C#N)C(=O)Nc2ccccc2F)c(C)[nH]1,1.7,-0.5,12.2*,2.2,-103.5,-1.0,15.4*,5.5*
COc1cccc(-n2c(CCn3nc(C)c([N+](=O)[O-])c3C)n[nH]c2=S)c1,-0.9,-2.0,-0.4,0.8,6.5,-4.9,x,x
SMILES,SMARCA2 activ,NR2E3 ag-1,DAX1 inh-1,DAX1 inh-2,NR2E3 ag-2,GASC-1 inh,DAX1 inh confirm,SF1 AF2mut Luc
COc1ccc(NC(=O)Nc2ccccc2F)cc1,4.5,-2.0,6.7*,0.8,-136.7,0.8,14.3*,6.7*
O/C(=C\c1ccc2ccccc2n1)c1ccc(O)cc1O,-0.4,-4.4,5.3*,-0.2,-91.1,-5.1,15.9*,7.1*
COc1ccc(-n2c(=O)c(NC(=O)c3ccccc3)c3n(c2=S)CCCCC3)cc1,-2.1,-0.8,4.9*,0.8,-18.9,3.2,-0.3,-0.2
C/C=C/c1ccc([C@@H]2[C@H](CO)N(S(C)(=O)=O)[C@H]2CN(C)C(=O)CC)cc1,-5.2,x,0.0,x,x,x,x,x
CCc1noc(C)c1C(=O)NCCc1ccccc1,0.8,-3.4,5.3*,0.2,-55.9,9.5,6.1*,4.8*
Cc1cc(Nc2ccccc2Br)n2nc(C)nc2n1,-1.3,3.8,-1.0,0.5,-14.0,-1.1,x,x
COC(=O)[C@]12C[C@H](CC(=O)N3CCCC3)C(=O)N(CCc3ccc(OC)c(OC)c3)C1=C[C@H](C(C)(C)C)O[C@@H]2C,0.5,x,-0.9,x,x,x,x,x
Cc1ccc(/C=c2\sc3n(c2=O)CN(c2ccc(Br)cc2)CN=3)o1,-1.5,-5.4,1.2,-1.0,0.1,-3.9,x,x
O=C(NN=C1C2CC3CC(C2)CC1C3)c1ccccc1O,0.9,-1.5,1.6,0.0,-18.8,0.8,x,x
COc1ccc(C2CC(c3ccc4ccccc4c3)=NN2C(=O)COC(=O)C2CCC(=O)N2)cc1 (stereo not given),4.1,2.1,6.7*,2.1,-162.9,5.7,14.6*,6.5*
Cc1cccc(-c2cc(N)n(-c3ccccc3)n2)c1,4.5,x,7.8*,3.1,-119.4,x,11.2*,6.8*
O=C(Nc1ccc2c(c1)OCO2)c1cnc2n(c1=O)CCS2,4.3,-0.1,0.6,0.5,-46.7,-5.7,x,x
C1=C(c2cn(-c3nc4ccccc4s3)nn2)CCCC1,6.0,x,11.5*,x,-141.3,x,12.0*,5.8*
O=C(Nc1ccc2ccccc2c1)c1ccc(Cl)cc1Cl,0.8,0.6,2.4,0.2,-128.9,-11.9,x,x
CC(=O)Nc1cccc(/C(C)=N/NC(=O)c2cccs2)c1,4.5,2.5,1.7,3.9,-127.8,-5.6,x,x
Cc1ccc(C2C(C#N)=C(N)SC(N)=C2C#N)cc1,-3.2,x,0.3,-2.2,-2.9,x,x,x
COC(=O)CNc1c(-c2ccccn2)nc2ccc(Br)cn12,3.1,-1.1,4.9*,1.4,-116.5,5.3,11.6*,6.2*
